Activity calls are given as the source filed them. The rule behind the calls is not given here.

The results in this text go back to ChEMBL document CHEMBL4043285 (J Med Chem, 2018).

One series addresses Aurora kinase B (Homo sapiens, UniProt Q96GD4). Description: Inhibition of human recombinant AurKB after 4 hrs by ADP-Glo assay. A general note: In ADP-Glo the light output rises with the ADP produced.
A further series concerns the target T1, Aurora kinase A (Homo sapiens, UniProt O14965).
T1 sequence (O14965 whole entry): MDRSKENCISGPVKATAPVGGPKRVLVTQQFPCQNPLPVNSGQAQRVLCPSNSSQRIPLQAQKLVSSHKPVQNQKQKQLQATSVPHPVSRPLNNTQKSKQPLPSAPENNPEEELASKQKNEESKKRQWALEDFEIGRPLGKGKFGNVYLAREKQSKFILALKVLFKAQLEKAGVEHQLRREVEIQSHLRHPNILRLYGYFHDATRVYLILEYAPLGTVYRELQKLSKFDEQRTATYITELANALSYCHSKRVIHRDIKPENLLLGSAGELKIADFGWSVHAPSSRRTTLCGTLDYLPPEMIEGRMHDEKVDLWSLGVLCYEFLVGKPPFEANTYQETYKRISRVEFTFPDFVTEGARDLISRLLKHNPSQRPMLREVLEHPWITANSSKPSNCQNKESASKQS
Description: Inhibition of human recombinant AurKA after 4 hrs by ADP-Glo assay.

A further series has as its system Mus musculus. Description: Protection against TNF-induced hypothermia in TNF-induced SIRS C57BL/6J mouse model at 50 mg/kg administered via oral gavage treated 1.5 hrs prior to TNF challenge by thermometric analysis. The format is functional, organism-based. The method, boiled down:
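Mice were dosed orally by gavage at 50 mg/kg, 1.5 h before challenge with murine TNF (mTNF).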

Series [1] in a line: Inhibition of Aurk mouse L929sA cells transfected with human Fas assessed as reduction in cell growth after 24 hrs in presence of TNF by Hoechst 33342 staining-based microscopic assay. The method, boiled down: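 L929sAhFAS cells exposed to compound; total cell number is counted after 24 h. IC50 is fitted from a dose–response curve of cell growth.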
Series [2] can be described thus: Inhibition of Aurk mouse L929sA cells transfected with human Fas assessed as increase in nuclear area after 24 hrs in presence of TNF by Hoechst 33342 staining-based microscopic assay. The method, boiled down: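 L929sAhFAS cells treated with compound; mean nuclear area is measured and fitted as a sigmoidal dose–response curve.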
For series [3], the target named is T2, Receptor-interacting serine/threonine-protein kinase 1 (Homo sapiens, UniProt Q13546).
T2 sequence (Q13546 whole entry): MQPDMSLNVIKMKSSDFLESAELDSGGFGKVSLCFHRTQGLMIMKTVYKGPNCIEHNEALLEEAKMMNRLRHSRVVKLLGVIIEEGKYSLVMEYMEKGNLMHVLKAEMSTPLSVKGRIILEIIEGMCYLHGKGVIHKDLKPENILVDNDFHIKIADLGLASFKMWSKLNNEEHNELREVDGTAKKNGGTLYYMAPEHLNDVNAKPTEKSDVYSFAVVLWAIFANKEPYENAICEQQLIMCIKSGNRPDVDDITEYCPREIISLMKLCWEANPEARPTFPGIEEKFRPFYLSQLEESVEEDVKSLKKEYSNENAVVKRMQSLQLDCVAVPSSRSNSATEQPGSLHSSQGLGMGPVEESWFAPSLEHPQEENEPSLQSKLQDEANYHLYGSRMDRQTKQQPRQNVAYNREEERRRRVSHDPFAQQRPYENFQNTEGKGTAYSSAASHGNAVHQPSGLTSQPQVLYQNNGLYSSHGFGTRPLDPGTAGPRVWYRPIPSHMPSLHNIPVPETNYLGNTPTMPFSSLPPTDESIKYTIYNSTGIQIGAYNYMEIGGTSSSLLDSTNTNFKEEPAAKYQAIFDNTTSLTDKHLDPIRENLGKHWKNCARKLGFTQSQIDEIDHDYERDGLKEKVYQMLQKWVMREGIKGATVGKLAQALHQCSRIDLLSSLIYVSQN
Description: Inhibition of human recombinant RIPK1 after 4 hrs by ADP-Glo assay.

In series [4] the test system is Aurk (Aurora kinase). Description: Inhibition of Aurk in mouse L929sA cells transfected with human Fas assessed as reduction in cell growth at 3 uM after 24 hrs in presence of TNF by Hoechst 33342 staining-based microscopic assay relative to control.
The subject of series [5] is Aurk (Aurora kinase). Description: Inhibition of Aurk in mouse L929sA cells transfected with human Fas assessed as increase in nuclear area at 3 uM after 24 hrs in presence of TNF by Hoechst 33342 staining-based microscopic assay relative to control. The format is cell-based.
The target of series [6] is T3, Receptor-interacting serine/threonine-protein kinase 1 (Mus musculus) (UniProt Q60855).
T3 sequence (whole entry): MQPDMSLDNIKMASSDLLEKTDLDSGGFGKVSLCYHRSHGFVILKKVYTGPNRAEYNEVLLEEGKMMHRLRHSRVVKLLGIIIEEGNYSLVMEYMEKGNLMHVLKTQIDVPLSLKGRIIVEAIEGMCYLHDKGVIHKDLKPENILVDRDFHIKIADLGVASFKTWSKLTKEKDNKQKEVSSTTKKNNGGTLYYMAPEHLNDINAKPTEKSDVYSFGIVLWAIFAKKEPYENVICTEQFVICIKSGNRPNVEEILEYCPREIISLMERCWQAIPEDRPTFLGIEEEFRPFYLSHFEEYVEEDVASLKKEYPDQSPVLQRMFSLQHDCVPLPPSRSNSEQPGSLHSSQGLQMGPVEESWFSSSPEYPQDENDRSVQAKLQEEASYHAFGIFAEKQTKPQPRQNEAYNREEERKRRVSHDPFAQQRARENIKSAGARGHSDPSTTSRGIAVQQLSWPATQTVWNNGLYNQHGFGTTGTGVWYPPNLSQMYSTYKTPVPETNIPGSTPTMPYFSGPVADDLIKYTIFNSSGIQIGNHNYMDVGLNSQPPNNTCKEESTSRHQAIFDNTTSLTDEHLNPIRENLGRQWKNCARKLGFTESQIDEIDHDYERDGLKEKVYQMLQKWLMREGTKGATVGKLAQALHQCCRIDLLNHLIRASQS
Description: Inhibition of RIPK1 in mouse L929sA cells transfected with human Fas assessed as inhibition in TNF-induced necroptosis at 3 uM pretreated for 0.5 hrs followed by TNF and zVAD.fmk addition measured after 3 hrs by Hoechst 33342/propidium iodide staining-based assay relative to control. The format is cell-based.

In series [7] the target is T3, Receptor-interacting serine/threonine-protein kinase 1 (Mus musculus). Description: Inhibition of RIPK1 in mouse L929sA cells transfected with human Fas assessed as inhibition in TNF-induced necroptosis at 3 uM pretreated for 24 hrs followed by TNF and zVAD.fmk addition measured after 3 hrs by Hoechst 33342/propidium iodide staining-based assay relative to control. The format is cell-based.

Chain of Aurora kinase B (Q96GD4 whole entry): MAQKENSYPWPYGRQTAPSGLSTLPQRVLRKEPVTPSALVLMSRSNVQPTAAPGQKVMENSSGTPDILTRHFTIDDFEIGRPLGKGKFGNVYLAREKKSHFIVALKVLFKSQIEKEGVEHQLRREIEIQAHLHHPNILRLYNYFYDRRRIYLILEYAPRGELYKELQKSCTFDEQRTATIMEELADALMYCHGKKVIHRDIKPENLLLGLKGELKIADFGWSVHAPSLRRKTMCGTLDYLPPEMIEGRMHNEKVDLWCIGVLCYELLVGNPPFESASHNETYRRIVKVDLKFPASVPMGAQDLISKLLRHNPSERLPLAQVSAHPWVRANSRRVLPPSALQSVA

As for `CN1C(=O)NC(Cc2c[nH]c3c(Cl)cccc23)C1=O` (centres undefined), the IC50 on Aurora kinase B and at Aurora kinase A was greater than 3 µM throughout. The result in the series on Mus musculus was Active.
`Cc1cc(Nc2cc(N3CCN(C)CC3)nc(Nc3ccc(NC(=O)C4CC4)cc3)n2)n[nH]1`: the half-inhibitory concentration (IC50) (commonly the concentration at which inhibition is half-maximal) in series [1] is greater than 3 µM; in [2], greater than 3 µM; on Aurora kinase B, 1.34 µM; at Aurora kinase A, 0.293 µM; in series [3], 0.178 µM. Besides, the inhibition at 24 h, 3 µM with Aurk (Aurora kinase) [4] and with Aurk (Aurora kinase) [5] was less than 50% in each case. Further, the result with Mus musculus was Active.
Regarding `Cc1cc(Nc2cc(N3CCCCC3)nc(Nc3ccc(NC(=O)C4CC4)cc3)n2)n[nH]1`, the results for the 50% inhibitory concentration (IC50) (in [1]; in [2]; on Aurora kinase B) were greater than 3 µM, greater than 3 µM and 0.959 µM, respectively. Besides, the inhibition at 24 h, 3 µM in the series on Aurk (Aurora kinase) [4] and in the series on Aurk (Aurora kinase) [5] was less than 50% throughout. Besides, the result in the series on Mus musculus was inactive.
Turning to `Cc1cc(Nc2nc(Nc3ccc(NC(=O)C4CC4)cc3)nc(N3CCN(C)CC3)n2)n[nH]1`, the IC50 in series [1] and in [2] was greater than 3 µM in each case. The inhibition in series [6] and in series [7] was less than 50% throughout. The inhibition at 24 h, 3 µM with Aurk (Aurora kinase) [4] and in the series with Aurk (Aurora kinase) [5] was less than 50% in each case.
For `Cc1[nH]nc(Nc2cc(N3CCOCC3)nc(Nc3ccc(NC(=O)C4CCCCC4)cc3)n2)c1C`, the half-maximal inhibitory concentration (IC50) in [1] and in series [2] was greater than 3 µM throughout. Besides, the inhibition in series [6] and in series [7] was less than 50% throughout. Moreover, the inhibition at 24 h, 3 µM in the series with Aurk (Aurora kinase) [4] and in the series on Aurk (Aurora kinase) [5] was less than 50% each time.
Regarding `Cc1cc(Nc2nc(Sc3ccc(NC(=O)C4CCCCC4)cc3)nc(N3CCN(C)CC3)n2)n[nH]1`, the half-inhibitory concentration (IC50) worked out at 0.33 µM in series [1]; 0.4 µM in [2]; 0.229 µM at Aurora kinase B; 0.21 µM at Aurora kinase A; 2.47 µM in series [3]. The inhibition in [6] and in series [7] was less than 50% throughout.
For `Cc1[nH]nc(Nc2nc(Sc3ccc(NC(=O)C4CC4)cc3)nc(N3CCCCC3)n2)c1C`, the IC50 in [1] and in series [2] was greater than 3 µM throughout. Moreover, the inhibition in series [6] and in [7] was less than 50% in each case. In addition, the inhibition at 24 h, 3 µM in the series with Aurk (Aurora kinase) [4] and in the series on Aurk (Aurora kinase) [5] was less than 50% in each case.
As for `Cc1[nH]nc(Nc2cc(N3CCCCC3)nc(Nc3ccc(NC(=O)C4CCCCC4)cc3)n2)c1C`, the concentration for half-maximal inhibition (IC50) in [1] and in series [2] was greater than 3 µM in each case. For the same molecule, the inhibition in [6] and in series [7] was less than 50% each time. Moreover, the inhibition at 24 h, 3 µM with Aurk (Aurora kinase) [4] and with Aurk (Aurora kinase) [5] was less than 50% in each case.
With `Cc1[nH]nc(Nc2nc(Sc3ccc(NC(=O)C4CCCCC4)cc3)nc(N3CCOCC3)n2)c1C`, the half-maximal inhibitory concentration (IC50) in [1] and in series [2] was greater than 3 µM in each case. Further, the inhibition in series [6] and in [7] was less than 50% each time. Besides, the inhibition at 24 h, 3 µM in the series with Aurk (Aurora kinase) [4] and in the series on Aurk (Aurora kinase) [5] was less than 50% throughout.
With `Cc1[nH]nc(Nc2cc(N3CCOCC3)nc(Nc3ccc(NC(=O)C4CC4)cc3)n2)c1C`, the half-inhibitory concentration (IC50) in series [1] and in series [2] was greater than 3 µM each time. For the same molecule, the inhibition in series [6] and in series [7] was less than 50% each time. Also, the inhibition at 24 h, 3 µM with Aurk (Aurora kinase) [4] and with Aurk (Aurora kinase) [5] was less than 50% in each case.
Consider `CCN1CCN(c2cc(Nc3n[nH]c(C)c3C)nc(Sc3ccc(NC(=O)C4CC4)cc3)n2)CC1`, for which the concentration for half-maximal inhibition (IC50) in series [1] and in series [2] was greater than 3 µM in each case. The inhibition in series [6] and in [7] was less than 50% throughout. The inhibition at 24 h, 3 µM in the series on Aurk (Aurora kinase) [4] and in the series on Aurk (Aurora kinase) [5] was less than 50% throughout.
Regarding `Cc1[nH]nc(Nc2cc(N3CCOCC3)nc(Sc3ccc(NC(=O)C4CCCCC4)cc3)n2)c1C`, the IC50 in [1] and in series [2] was greater than 3 µM in each case. The inhibition in series [6] and in series [7] was less than 50% throughout. Also, the inhibition at 24 h, 3 µM with Aurk (Aurora kinase) [4] and in the series with Aurk (Aurora kinase) [5] was less than 50% each time.
Take `Cc1cc(Nc2nc(Sc3ccc(NC(=O)C4CCCCC4)cc3)nc(N3CCCCC3)n2)n[nH]1`: the IC50 in series [1] and in series [2] was greater than 3 µM each time. The inhibition in [6] and in series [7] was less than 50% throughout. The inhibition at 24 h, 3 µM in the series on Aurk (Aurora kinase) [4] and with Aurk (Aurora kinase) [5] was less than 50% in each case.
With `Cc1cc(Nc2cc(N3CCOCC3)nc(Nc3ccc(NC(=O)C4CC4)cc3)n2)n[nH]1`, the IC50 was greater than 3 µM in [1], greater than 3 µM in series [2], 0.853 µM on Aurora kinase B and 0.43 µM on Aurora kinase A. For the same molecule, the inhibition at 24 h, 3 µM in the series with Aurk (Aurora kinase) [4] and with Aurk (Aurora kinase) [5] was less than 50% throughout. Besides, the result in the series with Mus musculus was Active.
As to `Cc1cc(Nc2nc(Nc3ccc(NC(=O)C4CC4)cc3)nc(N3CCCCC3)n2)n[nH]1`, the 50% inhibitory concentration (IC50) in [1] and in [2] was greater than 3 µM throughout. The inhibition in series [6] and in series [7] was less than 50% in each case. For the same molecule, the inhibition at 24 h, 3 µM with Aurk (Aurora kinase) [4] and with Aurk (Aurora kinase) [5] was less than 50% in each case.
With `Cc1[nH]nc(Nc2cc(N3CCN(C)CC3)nc(Sc3ccc(NC(=O)C4CCCCC4)cc3)n2)c1C`, the IC50 in series [1] and in series [2] was greater than 3 µM in each case. Further, the inhibition in series [6] and in series [7] was less than 50% each time. Moreover, the inhibition at 24 h, 3 µM in the series on Aurk (Aurora kinase) [4] and in the series with Aurk (Aurora kinase) [5] was less than 50% throughout.
Turning to `Cc1cc(Nc2nc(Sc3ccc(NC(=O)C4CC4)cc3)nc(N3CCCCC3)n2)n[nH]1`, the IC50 in series [1] and in [2] was greater than 3 µM each time. Also, the inhibition in [6] and in series [7] was less than 50% each time. The inhibition at 24 h, 3 µM in the series on Aurk (Aurora kinase) [4] and with Aurk (Aurora kinase) [5] was less than 50% throughout.
In the case of `Cc1[nH]nc(Nc2nc(Nc3ccc(NC(=O)C4CC4)cc3)nc(N3CCCCC3)n2)c1C`, the half-maximal inhibitory concentration (IC50) in series [1] and in series [2] was greater than 3 µM in each case. Further, the inhibition in series [6] and in series [7] was less than 50% throughout. For the same molecule, the inhibition at 24 h, 3 µM with Aurk (Aurora kinase) [4] and with Aurk (Aurora kinase) [5] was less than 50% each time.
